Structures are written as SMILES. Calls of active or inactive are those of the source.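 The calls were made as follows: active = peak KCNK3 inhibition above a set limit at some dose, plus a fitted dose-response curve; inactive = no KCNK3 inhibition, or no dose-response curve.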

One assay deals with Potassium channel subfamily K member 3 (Rattus norvegicus) (UniProt O54912). The assay can be described thus: KCNK3 off-target potassium flux block – cell-based, FluxOR thallium flux, CRC set 2, selectivity assay for KCNK9 inhibitor project, SAR follow-up (AID 623912). To be noted: KCNK3-expressing cells, FluxOR thallium flux fluorescence. In a few lines: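 Assay system: tetracycline-induced CHO cells expressing rat KCNK3 potassium channel. Probe or stimulus: Tl+/K+ sulfate stimulus buffer (5x stock). Dosing: concentration series of compound. Incubation: dye 90 min, compound 20 min, both room temperature. Measured by: FluxOR Tl+ flux fluorescence. Evaluation: IC50 from normalized flux signal. Replicates: duplicate or more.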
Chain of Potassium channel subfamily K member 3 (Rattus norvegicus) (O54912 whole entry, looked up): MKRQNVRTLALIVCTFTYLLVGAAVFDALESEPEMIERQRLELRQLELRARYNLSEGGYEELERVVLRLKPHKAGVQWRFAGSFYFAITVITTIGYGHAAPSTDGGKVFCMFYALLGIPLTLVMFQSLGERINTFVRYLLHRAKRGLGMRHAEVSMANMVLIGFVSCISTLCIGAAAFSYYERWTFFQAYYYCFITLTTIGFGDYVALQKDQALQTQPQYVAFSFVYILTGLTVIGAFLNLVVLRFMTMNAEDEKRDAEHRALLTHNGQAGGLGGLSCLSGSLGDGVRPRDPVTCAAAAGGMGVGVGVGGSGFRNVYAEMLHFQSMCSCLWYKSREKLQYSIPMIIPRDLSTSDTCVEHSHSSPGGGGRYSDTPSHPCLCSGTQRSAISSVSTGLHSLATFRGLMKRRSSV
The IC50 is the point on the concentration scale where inhibition reaches its midpoint. `COc1cccc(-c2nnc(S(C)(=O)=O)n2C(C)C2CC3CCC2C3)c1` (configuration not stated): the half-inhibitory concentration (IC50) was 106 nM. Still for that read-out and setting: the same measure for `O=C(Nc1cccc(NC(=O)C2CCCCC2)c1)c1ccccc1`: 79.2 nM; for `Cc1cccc(C(=O)Nc2cccc(NC(=O)c3cccc(C)c3)c2)c1`: 29.6 nM. Same read-out and setting: the result for `CCOc1ccccc1NC(=O)c1cccc(NC(=O)c2cccc(OC)c2)c1` reads 5 nM; that for `CCOc1ccccc1NC(=O)c1cccc(NC(=O)c2cccc(C(F)(F)F)c2)c1`, 232 nM; that for `O=C(Nc1cccc(NC(=O)c2ccccn2)c1)c1ccccc1`, 85.8 nM.

On to `COc1cccc(-c2n[nH]c(=S)n2C(C)C2CC3CCC2C3)c1OC` (configuration not stated), for which the half-inhibitory concentration (IC50) was 15 nM. For `CCOc1ccc(NC(=O)c2cccc(NC(=O)C3CCCC3)c2)cc1`, the half-maximal inhibitory concentration (IC50) was 70.2 nM.

As to `COc1ccccc1C(=O)Nc1cccc(NC(=O)c2ccccc2OC)c1`, the IC50 was 9.67 nM.

On to `CCOc1ccccc1C(=O)Nc1cccc(NC(=O)c2ccccc2OC)c1`, for which the IC50 is 2 nM. On the same count and under the same terms, the result for `CC(C1CC2CCC1C2)n1c(-c2ccccc2Cl)n[nH]c1=S` (configuration not stated) reads 2050 nM.

Consider `Cc1cccc(C(=O)Nc2cccc(NC(=O)c3ccco3)c2)c1`, for which the IC50 is 143 nM.

In the case of `Cc1cccc(C(=O)Nc2cccc(NC(=O)c3ccc(C(C)(C)C)cc3)c2)c1`, the 50% inhibitory concentration (IC50) is 184 nM. Consider `CCOc1ccccc1NC(=O)c1cccc(NC(=O)C2CC2)c1`, for which the half-maximal inhibitory concentration (IC50) is 1070 nM. Same read-out and setting: the result for `CCOc1ccccc1NC(=O)c1cccc(NC(=O)c2cccc(C)c2)c1` reads 17 nM. With `COc1ccccc1C(=O)Nc1cccc(NC(=O)c2cccc3ccccc23)c1`, the IC50 is 3 nM.

For `Cc1cccc(C(=O)Nc2cccc(NC(=O)c3ccccc3Cl)c2)c1`, the IC50 was 23 nM. Same read-out and setting: the result for `COc1ccccc1NC(=O)c1cccc(NC(=O)c2ccccc2C(F)(F)F)c1` reads 42 nM; that for `COc1ccccc1NC(=O)c1cccc(NC(=O)c2ccccc2OC)c1`, 8 nM.

As to `CC(C1CC2CCC1C2)n1c(-c2ccco2)n[nH]c1=O` (configuration not stated), the half-inhibitory concentration (IC50) is 181 nM.

With `Cc1cccc(C(=O)Nc2cccc(NC(=O)c3ccccc3C)c2)c1`, the IC50 was 90.8 nM. The same measure, in the same setting: the result for `Cc1cccc(C(=O)Nc2cccc(NC(=O)c3ccccc3C(C)C)c2)c1` reads 328 nM. Same read-out and setting: the same measure for `COc1ccccc1C(=O)Nc1cc(NC(=O)c2ccccc2C(C)C)ccc1F`: 10 nM; for `CCOc1ccccc1C(=O)Nc1cccc(NC(=O)c2ccccc2C(F)(F)F)c1`: 2 nM; for `O=C(Nc1ccccc1Cl)c1cccc(NC(=O)C2CCCC2)c1`: 202 nM.

Turning to `O=C(Nc1cccc(NC(=O)c2ccoc2)c1)c1ccccc1`, the 50% inhibitory concentration (IC50) was 799 nM.

`COc1ccccc1C(=O)Nc1cccc(NC(=O)c2cccc(C)c2)c1`: the IC50 is 11 nM. Same read-out and setting: the same measure for `Cc1cccc(C(=O)Nc2ccccc2NC(=O)c2ccccc2)c1`: 260 nM. Still for that read-out and setting: the same measure for `COc1ccccc1NC(=O)c1cccc(NC(=O)C2CCCCC2)c1`: 86 nM. Same read-out and setting: the same measure for `CC(c1ccccc1)n1c(-c2ccco2)n[nH]c1=S` (configuration not stated): 567 nM; for `CCOc1ccccc1NC(=O)c1cccc(NC(=O)c2ccc(OC)cc2)c1`: 300 nM. As for `CCOc1ccccc1NC(=O)c1cccc(NC(=O)C2CCCO2)c1` (configuration not stated), the 50% inhibitory concentration (IC50) is 129 nM. On the same count and under the same terms, the result for `CC(C1CCCCC1)n1c(-c2ccco2)n[nH]c1=S` (configuration not stated) reads 44 nM. For `CC(C1CC2CCC1C2)n1cnnc1-c1ccco1` (configuration not stated), the half-inhibitory concentration (IC50) is 18 nM. On the same count and under the same terms, the result for `CC(C1CC2CCC1C2)n1c(-c2cccn2C)n[nH]c1=S` (configuration not stated) reads 1080 nM; that for `CC(C1CC2CCC1C2)n1c(-c2ccc(Cl)cc2)n[nH]c1=S` (configuration not stated), 240 nM; that for `CC(C1CC2CCC1C2)n1c(-c2ccccc2F)n[nH]c1=S` (configuration not stated), 2200 nM. Same read-out and setting: the same measure for `Cc1cccc(C(=O)Nc2cccc(NC(=O)c3ccncc3)c2)c1`: 27 nM. Turning to `CCOc1ccccc1NC(=O)c1cccc(NC(=O)c2ccccc2OC(F)(F)F)c1`, the IC50 is 114 nM. Take `COc1ccccc1NC(=O)c1cccc(NC(=O)c2ccccc2)c1`: the 50% inhibitory concentration (IC50) is 64 nM.

As for `CN(C)c1ccc(C(=O)Nc2cccc(NC(=O)c3ccccc3)c2)cc1`, the concentration for half-maximal inhibition (IC50) was 259 nM. Take `COc1ccccc1NC(=O)c1cccc(NC(=O)C2CCCC2)c1`: the IC50 is 238 nM. On to `COc1ccc(C(=O)Nc2cccc(NC(=O)c3cccc(C)c3)c2)cc1`, for which the IC50 is 1330 nM. Regarding `CCOc1ccccc1NC(=O)c1cccc(NC(=O)c2ccccc2OC)c1`, the half-maximal inhibitory concentration (IC50) is 6.53 nM.

With `CCOc1ccccc1NC(=O)c1cccc(NC(=O)c2ccccc2Cl)c1`, the IC50 was 83.9 nM. Still for that read-out and setting: the same measure for `COc1cc(OC)cc(-c2n[nH]c(=S)n2C(C)C2CC3CCC2C3)c1` (configuration not stated): 110 nM; for `Cc1cccc(NC(=O)c2ccccc2NC(=O)c2ccccc2)c1`: 1380 nM.

On to `S=c1[nH]nc(-c2ccco2)n1CC1CCCCC1`, for which the 50% inhibitory concentration (IC50) was 606 nM. Still for that read-out and setting: the same measure for `CC(C1CC2CCC1C2)n1c(SCc2ccccc2)nnc1-c1ccco1` (configuration not stated): 1660 nM; for `CCOc1ccccc1C(=O)Nc1cccc(NC(=O)c2cccc(C)c2)c1`: 7.46 nM. On to `CC(C1CC2CCC1C2)n1c(-c2cccs2)n[nH]c1=S` (configuration not stated), for which the 50% inhibitory concentration (IC50) is 18 nM.

Take `Cc1cccc(C(=O)Nc2ccc(C(=O)Nc3ccccc3)cc2)c1`: the IC50 is 183 nM. As for `O=C(Nc1cccc(NC(=O)c2ccccc2C(F)(F)F)c1)c1ccccc1`, the IC50 was 130 nM. Turning to `CCOc1ccccc1NC(=O)c1cccc(NC(=O)c2ccc(C)cc2)c1`, the IC50 was 134 nM.

For the molecule `CCOc1ccccc1NC(=O)c1cccc(NC(=O)C2CCCCC2)c1`, the half-maximal inhibitory concentration (IC50) is 66.9 nM. The same measure, in the same setting: the same measure for `O=C(Nc1cccc(NC(=O)c2cccs2)c1)c1ccccc1`: 29.4 nM. On the same count and under the same terms, the result for `CC(c1cccc2ccccc12)n1c(-c2ccco2)n[nH]c1=S` (configuration not stated) reads 561 nM; that for `Cc1cccc(C(=O)Nc2cccc(NC(=O)c3ccccc3OC(F)(F)F)c2)c1`, 28.5 nM; that for `CCOc1ccccc1NC(=O)c1cccc(NC(=O)CC2CCCC2)c1`, 161 nM. Same read-out and setting: the same measure for `COc1ccccc1C(=O)Nc1cccc(NC(=O)c2ccccc2C(C)C)c1`: 7 nM; for `CC(C1CC2CCC1C2)N(C)C(=O)c1ccco1` (configuration not stated): 6 nM; for `S=c1[nH]nc(-c2ccco2)n1CC1CC2CCC1C2` (configuration not stated): 915 nM. Take `Cc1ccccc1C(=O)Nc1cccc(NC(=O)c2ccccc2)c1`: the IC50 was 104 nM. Still for that read-out and setting: the same measure for `CC(C)Oc1ccccc1C(=O)Nc1cccc(NC(=O)c2ccccc2OC(F)(F)F)c1`: 1 nM; for `O=C(Nc1cccc(NC(=O)c2ccsc2)c1)c1ccccc1`: 162 nM.

Consider `COc1ccccc1C(=O)Nc1cccc(NC(=O)c2ccccc2OC(F)(F)F)c1`, for which the half-inhibitory concentration (IC50) is 4 nM.

For the molecule `COc1ccc(C(=O)CSc2nnc(-c3ccco3)n2C(C)C2CC3CCC2C3)cc1OC` (configuration not stated), the IC50 is 2080 nM. Same read-out and setting: the same measure for `CC(C)c1ccccc1C(=O)Nc1cccc(NC(=O)c2ccccc2OC(F)(F)F)c1`: 11 nM; for `O=C(Nc1cccc(NC(=O)c2ccccc2Cl)c1)c1ccccc1`: 311 nM. The same measure, in the same setting: the result for `CC(C1CC2CCC1C2)n1c(-c2ccoc2)n[nH]c1=S` (configuration not stated) reads 298 nM; that for `CCOc1ccccc1NC(=O)c1cccc(NC(=O)C(C)(C)C)c1`, 1320 nM.

As to `O=C(Nc1cccc(NC(=O)c2ccncc2)c1)c1ccccc1`, the IC50 is 249 nM. The same measure, in the same setting: the same measure for `Cc1ccc(-c2n[nH]c(=S)n2C(C)C2CC3CCC2C3)cc1` (configuration not stated): 770 nM; for `CCOc1ccccc1NC(=O)c1cccc(NC(=O)c2ccc(Cl)cc2)c1`: 139 nM; for `CC(C1CC2CCC1C2)n1c(-c2ccco2)n[nH]c1=S` (configuration not stated): 341 nM. On to `CCOc1ccccc1NC(=O)c1cccc(C(=O)NC2CCCC2)c1`, for which the IC50 was 342 nM.

In the case of `O=C(Nc1cccc(NC(=O)c2ccccc2)c1)c1ccccc1`, the IC50 is 18 nM. Turning to `CCOc1cccc(NC(=O)c2cccc(NC(=O)C3CCCC3)c2)c1`, the half-maximal inhibitory concentration (IC50) was 491 nM. Still for that read-out and setting: the result for `Cc1cccc(C(=O)Nc2cccc(NC(=O)c3cccc(C(F)(F)F)c3)c2)c1` reads 11 nM; that for `CC(C1CC2CCC1C2)n1c(-c2ccccn2)n[nH]c1=S` (configuration not stated), 1300 nM; that for `Cc1cccc(S(=O)(=O)Nc2cccc(NC(=O)c3ccccc3)c2)c1`, 1450 nM.

Regarding `Cc1cccc(C(=O)Nc2cccc(C(=O)Nc3ccccc3)c2)c1`, the half-maximal inhibitory concentration (IC50) is 850 nM. Same read-out and setting: the result for `COc1cccc(OC)c1C(=O)Nc1cccc(NC(=O)c2cccc(C)c2)c1` reads 148 nM.

Take `CCOc1ccccc1NC(=O)c1cccc(NC(=O)C2CCCC2)c1`: the half-inhibitory concentration (IC50) is 68.3 nM.

The assay is the same for the next values; noted with them: KCNK3-expressing cells, FluxOR thallium flux fluorescence; at 3 µM (top of the series).
`CC(C1CC2CCC1C2)n1c(-c2ccsc2)n[nH]c1=S` (configuration not stated): the “flux ratio, lower = inhibition” value is “inactive”. Still for that read-out and setting: the result for `Cc1cccc(C(=O)Nc2cccc(NC(=O)c3ccccc3C(F)(F)F)c2)c1` reads “inactive”. On to `Cc1ccc(C(=O)Nc2cccc(NC(=O)c3ccccc3)c2)cc1`, for which the “flux ratio, lower = inhibition” value is “inactive”. Same read-out and setting: the result for `Cc1cccc(C(=O)Nc2cccc(NC(=O)c3ccc(C(F)(F)F)cc3)c2)c1` reads “inactive”. Same read-out and setting: the result for `CC(C)(C)c1ccc(C(=O)Nc2cccc(NC(=O)c3ccccc3)c2)cc1` reads “inactive”. Turning to `O=C(Nc1cccc(NC(=O)c2ccc(C(F)(F)F)cc2)c1)c1ccccc1`, the “flux ratio, lower = inhibition” value is “inactive”. On the same count and under the same terms, the result for `COc1cccc(Cc2n[nH]c(=S)n2C(C)C2CC3CCC2C3)c1` (configuration not stated) reads “inactive”; that for `COc1ccc(-c2n[nH]c(=S)n2C(C)C2CC3CCC2C3)cc1` (configuration not stated), “inactive”. Still for that read-out and setting: the result for `CC(c1ccco1)n1c(-c2ccoc2)n[nH]c1=S` (configuration not stated) reads “inactive”; that for `CC(C1CC2CCC1C2)n1c(SCC#N)nnc1-c1cccs1` (configuration not stated), “inactive”. Still for that read-out and setting: the same measure for `CC(C1CC2CCC1C2)n1c(C2CCOC2)n[nH]c1=S` (configuration not stated): “inactive”; for `O=C(Nc1cccc(NC(=O)c2ccc(Cl)cc2)c1)c1ccccc1`: “inactive”.

Take `Cc1cccc(NC(=O)c2cccc(NC(=O)c3ccccc3)c2)c1`: the “flux ratio, lower = inhibition” value is “inactive”.

For the origin of these results see PubChem BioAssay AID623912 (Johns Hopkins Ion Channel Center, 2012).
